The term IC50 denotes the concentration at which inhibition is half-maximal.

SMILES strings stand for the structures.

This passage reports IC50, Activity and Papp B→A results from ChEMBL document CHEMBL4118248, “Small Molecule Proprotein Convertase Subtilisin/Kexin Type 9 (PCSK9) Inhibitors: Hit to Lead Optimization of Systemic Agents” (J Med Chem, 2018).

One series relates to Bone marrow cell. Briefly: Cytotoxicity against rat bone marrow cells assessed as reduction in cell viability after 72 hrs by CellTiter-Glo assay. The series is classed as cell-based. (In general: ATP-based viability assays read luminescence as a measure of living cells.)
The target of series [1] is 80S Ribosome. Briefly: Binding affinity to 80S ribosome in human HuH7 cells assessed as inhibition of PCSK9 mRNA translation after overnight incubation by ELISA. The series is classed as cell-based. The note with it: huh-7. The method, boiled down: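 Huh7 cells kept in high-glucose DMEM, 10% BSA-free FBS, 2 mM L-glutamine, pen/strep at 37 °C, 5% CO2. Plated 7,500/well with compound or vehicle and incubated overnight (16-20 h). Secreted PCSK9 in the medium read by AlphaLISA: two antibodies to different mature-PCSK9 epitopes, biotinylated antibody 3 nM final, acceptor beads 10 µg/mL, 0.5 h rt; streptavidin donor beads 40 µg/mL, 1 h rt.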

Series [2] relates to Rattus norvegicus. Briefly: Toxicity in Crl:CD(SD) rat assessed as decrease in total nucleated cell count at 50 mg/kg/day, po daily via gavage for 14 days measured on day 15 post last dose relative to control. The settings on record: in vivo, 336 h. Set-up: scale not given: the % may be the effect or the level left. The format is organism-based.
For series [3], the system named is Rattus norvegicus. Briefly: Toxicity in Crl:CD(SD) rat assessed as decrease in total erythroid cells at 50 mg/kg/day, po daily via gavage for 14 days measured on day 15 post last dose relative to control. The series is classed as organism-based. Set-up: scale not given: the % may be the effect or the level left. The note with it: in vivo, 336 h.
A short description of series [4]: Permeability from basolateral to apical side in MDCK cells harboring MDR1. The series is classed as ADME, cell-based, Canis lupus familiaris. The note with it: dog, read-out: permeability. The method, boiled down: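 Bidirectional permeability across MDR1-transfected MDCK monolayers, apical-to-basolateral and basolateral-to-apical; Papp reported in 10^-6 cm/s.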

The target of series [5] is 80S Ribosome. Briefly: Binding affinity to 80S ribosome in human HuH7 cells harboring pCMV-truncated human PCSK9 (1 to 152 residues)-proLuc assessed as inhibition of PCSK9 mRNA translation after overnight incubation by luciferase reporter gene assay. The series is classed as cell-based. The settings on record: huh-7. The method, boiled down:
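Huh7 cells stably carry human PCSK9 prodomain (aa 1-152) fused to firefly luciferase (aa 2-550) in pcDNA3.1, kept under 900 µg/mL Geneticin. Plated 10,000/well in phenol red-free DMEM/10% FBS and left 4 h, then compound added (top final 20 µM, 0.5% DMSO). Incubated overnight at 37 °C, luminescence read with SteadyGlo.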
On the technique in general: A reporter such as luciferase makes a cellular process visible.

The test system of series [6] is Rattus norvegicus. Briefly: Toxicity in Crl:CD(SD) rat assessed as decrease in total T cells at 50 mg/kg/day, po daily via gavage for 14 days measured on day 15 post last dose relative to control. More on the design: scale not given: the % may be the effect or the level left. The settings on record: in vivo, 336 h. The series is classed as organism-based.
In series [7] the test system is Rattus norvegicus. The series is described as follows: Toxicity in Crl:CD(SD) rat assessed as decrease in hematocrit and hemoglobin level at 50 mg/kg/day, po daily via gavage for 14 days measured on day 15 post last dose relative to control. The series is classed as organism-based. More on the design: scale not given: the % may be the effect or the level left. The note with it: in vivo, 336 h.

Series [8] has as its system Rattus norvegicus. The series is described as follows: Reduction in total cholesterol level in Crl:CD(SD) rat at 50 mg/kg/day, po daily via gavage for 14 days measured on day 15 post last dose relative to control. The format is functional. Set-up: scale not given: the % may be the effect or the level left.

As for `O=C(c1ccc(-n2nnc3cccnc32)cc1)N(c1ncccc1Cl)[C@@H]1CCCNC1`, the IC50 in the series on Bone marrow cell was 1200 to 2900 nM; at 80S Ribosome [1], 820 nM; on 80S Ribosome [5], 380 nM. Moreover, the Activity with Rattus norvegicus [2] is 30%; in the series with Rattus norvegicus [3], 46%; in the series with Rattus norvegicus [6] it was 54%; in the series with Rattus norvegicus [7] it was 9 to 10%; in the series with Rattus norvegicus [8], 30%. The Papp B→A in series [4] came to 20.6 ×10⁻⁶ cm/s.
